The record followed here is ChEMBL document CHEMBL1121585, “Inhibitors of phenylethanolamine N-methyltransferase and epinephrine biosynthesis. 1. Chloro-substituted 1,2,3,4-tetrahydroisoquinolines” (J Med Chem, 1980).

Holding throughout (format): functional
Test [1] has as its system Mus musculus. Put plainly: Maximum inactive dose(MID) for decrease in norepinephrine (NE) / epinephrine(E) was measured in mice (po). The gist of the method:
(§1)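 Male Charles River mice, 30–40 g, groups of five. Oral dosing in 1% methylcellulose twice daily for 7 days, plus a final morning dose. Killed 2 h later; adrenals homogenised in 0.4 N HClO4 and alumina-extracted. E and NE measured.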

Test [2] concerns Mus musculus. Put plainly: Minimum active dose(MAD) for decrease in norepinephrine (NE) / epinephrine(E) was measured in mice (po). A digest of the protocol: as §1
The next test relates to Rattus norvegicus. The experiment in a line: Phenylethanolamine N-methyl-transferase inhibition determined as of [3H]epinephrine biosynthesis in rats at 50 mg/kg (po).
Test [3] has as its system Mus musculus. The experiment in a line: Minimum active dose(MAD) for decrease in norepinephrine (NE) / epinephrine(E) ratio was measured in mice (po). A digest of the protocol: as §1

`Clc1ccc2c(c1Cl)CNCC2`: the MID in the test with Mus musculus [1] came out at 2.5 mg/kg. For the same molecule, the MAD in the test on Mus musculus [2] was 5 mg/kg.

One may read the inhibition in vivo as the share of the control response that was lost under treatment. A high value points to a response far below the control. `Clc1cc(Cl)c2c(c1Cl)CNCC2` yielded an MID in the test with Mus musculus [1] of 100 mg/kg. Moreover, at 50 mg/kg the inhibition in vivo in the test on Rattus norvegicus was 16%.

As for `Clc1c(Cl)c(Cl)c2c(c1Cl)CCNC2`, the MAD in the test with Mus musculus [3] was determined as 100 mg/kg. In the test on Mus musculus [1], this molecule gave an MID of 25 mg/kg.

As for `Clc1cccc2c1CNCC2`, the MAD in the test with Mus musculus [3] is 7.5 mg/kg. This molecule also registered an MID in the test with Mus musculus [1] of 2.5 mg/kg. 50 mg/kg produced 45% inhibition in vivo with Rattus norvegicus.

Take `Clc1ccc2c(c1)CNCC2`: the MAD in the test on Mus musculus [3] was found to be 12.5 mg/kg. For the same molecule, the MID in the test with Mus musculus [1] stood at 7.5 mg/kg. In the test on Rattus norvegicus, this molecule returned an inhibition in vivo at 50 mg/kg of 78%.

`Clc1cc2c(c(Cl)c1Cl)CNCC2`: the MID in the test with Mus musculus [1] was 50 mg/kg. This molecule also showed an inhibition in vivo at 50 mg/kg with Rattus norvegicus of 25%.
